The results in this text go back to ChEMBL document CHEMBL1137710, “Synthesis and in vitro antitumor activity of new quinoxaline derivatives” (2009).

The term GI50 denotes the concentration that inhibits growth by half. Low readings indicate more potent growth inhibition, high ones less potent growth inhibition. In general, LC50 refers to the concentration that kills 50% of the test population. Read a low LC50 as greater toxicity.

Common to all, as to type: functional
The subject of one assay is HCC 2998. Kind of assay: Growth inhibition of human HCC2998 cells after 48 hrs by sulforhodamine B assay. The following applies: HCC 2998, 48 h; for TGI: read-out: pTGI (converted). The method, boiled down:
(§1)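 NCI 60-human-tumor-cell-line panel, with compounds tested over a 5-log dose range. Values are taken from dose-response curves as log10 molar concentrations: GI50 is 50% net growth inhibition, TGI is total growth inhibition, and LC50 is 50% net cell death.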

A further assay deals with HCT-15. Kind of assay: Growth inhibition of human HCT15 cells after 48 hrs by sulforhodamine B assay. Conditions: HCT-15, 48 h; for TGI: read-out: pTGI (converted). The method, boiled down:
as §1
For orientation: The SRB assay estimates cell density from bound dye.

The next assay concerns BT-549. Kind of assay: Growth inhibition of human BT549 cells after 48 hrs by sulforhodamine B assay. The following applies: BT-549, 48 h; for CC50: read-out: pLC50 (the source's name) (converted); for TGI: read-out: pTGI (converted). The method in brief: as §1
The test system of another assay is MDA-N. Kind of assay: Growth inhibition of human MDA-N cells after 48 hrs by sulforhodamine B assay. The following applies: for CC50: read-out: pLC50 (the source's name) (converted); for TGI: read-out: pTGI (converted).

For `COc1cc(OC)cc(Oc2nc3cc(N)cc(N)c3nc2-c2ccccc2)c1`, in the assay with HCC 2998, the GI50 is 2.51 µM and the TGI was 13.8 µM. In the assay on HCT-15, the GI50 is 2.04 µM and the TGI was 12.3 µM. In the assay with BT-549, growth was halved (GI50) at 1.48 µM, the CC50 is 38 µM and the TGI was 6.92 µM.
Turning to `COc1ccc(CNc2nc3cc(N)cc(N)c3nc2-c2ccccc2)cc1`, in the assay with HCC 2998, the GI50 is 21.9 µM, the LC50 (50% net cell kill) is over 100 µM and the TGI is 51.3 µM. Besides, in the assay on HCT-15, the GI50 is 15.8 µM, the LC50 is 75.9 µM and the TGI was 34.7 µM. Further, in the assay on MDA-N, it took 14.1 µM to inhibit growth by half (GI50), the CC50 is 53.7 µM and the TGI is 27.5 µM. Also, in the assay with BT-549, the GI50 was 6.46 µM, the CC50 was over 100 µM and the TGI is 30.9 µM.
On to `Nc1cc(N)c2nc(-c3ccccc3)c(Oc3ccc(F)cc3)nc2c1`, for which, in the assay on HCT-15, the GI50 is 36.3 µM, the LC50 was over 100 µM and the TGI is over 100 µM. Also, in the assay on BT-549, it took 15.1 µM to inhibit growth by half (GI50), the CC50 is 81.3 µM and the TGI is 34.7 µM.
As for `Nc1cc(N)c2nc(-c3ccccc3)c(NCc3ccc(Cl)c(Cl)c3)nc2c1`, in the assay with HCT-15, it took 4.68 µM to inhibit growth by half (GI50), the LC50 is over 100 µM and the TGI was over 100 µM.
In the case of `COc1ccc(Oc2nc3cc(N)cc(N)c3nc2-c2ccccc2)cc1`, in the assay with HCT-15, the GI50 was 52.5 µM, the LC50 was over 100 µM and the TGI is over 100 µM. For the same molecule, in the assay on MDA-N, the GI50 was 35.5 µM, the CC50 was over 100 µM and the TGI is over 100 µM. Moreover, in the assay with BT-549, halving of growth (GI50) required 32.4 µM, the CC50 was over 100 µM and the TGI was over 100 µM.
With `COc1ccc(CNc2nc3cc(N)cc(N)c3nc2-c2ccccc2)cc1OC`, in the assay on HCC 2998, it took 22.9 µM to inhibit growth by half (GI50), the LC50 (50% net cell kill) was over 100 µM and the TGI was 56.2 µM. In the assay on HCT-15, it took 30.2 µM to inhibit growth by half (GI50), the LC50 is over 100 µM and the TGI is over 100 µM. Further, in the assay with BT-549, the concentration for 50% growth inhibition (GI50) is 13.5 µM, the CC50 was 79.4 µM and the TGI was 32.4 µM.
For the molecule `Nc1cc(N)c2nc(-c3ccccc3)c(Oc3ccc(Cl)c(Cl)c3)nc2c1`, in the assay on HCT-15, growth was halved (GI50) at 20 µM, the LC50 was over 100 µM and the TGI is over 100 µM.
Molecule `COc1cc(CNc2nc3cc(N)cc(N)c3nc2-c2ccccc2)cc(OC)c1` showed a GI50 in the assay with HCT-15 of 19.5 µM. In the assay with MDA-N, it took 2.34 µM to inhibit growth by half (GI50), the CC50 was over 100 µM and the TGI is 5.25 µM. Moreover, in the assay with BT-549, the GI50 was 9.77 µM, the CC50 is over 100 µM and the TGI was over 100 µM.
On to `Nc1cc(N)c2nc(-c3ccccc3)c(Sc3ccc(F)cc3)nc2c1`, for which, in the assay with HCT-15, the GI50 was 13.5 µM, the LC50 is 56.2 µM and the TGI is 27.5 µM. Also, in the assay with BT-549, the GI50 is 21.9 µM, the CC50 was 89.1 µM and the TGI was 43.7 µM.
Consider `COc1cc(CNc2nc3cc(N)cc(N)c3nc2-c2ccccc2)cc(OC)c1OC`, for which, in the assay with HCT-15, the GI50 was 3.24 µM, the LC50 is over 50.1 µM and the TGI was 13.8 µM. Also, in the assay with BT-549, it took 3.8 µM to inhibit growth by half (GI50), the CC50 is 27.5 µM and the TGI was 11.2 µM.
For `Nc1cc(N)c2nc(-c3ccccc3)c(NCc3ccc(F)cc3)nc2c1`, in the assay on HCT-15, halving of growth (GI50) required 3.31 µM, the LC50 is over 100 µM and the TGI was 19.1 µM. Besides, in the assay on BT-549, growth was halved (GI50) at 1.7 µM, the CC50 is 6.31 µM and the TGI was 3.24 µM.
